# Assay results: ChEMBL document CHEMBL1140082, “Design, synthesis, and biological evaluation of potent c-Met inhibitors” (J Med Chem, 2008)
# Assays:
# [1] = biological target: Fibroblast growth factor receptor 2 (Homo sapiens, UniProt P21802); test: Inhibition of FGFRK2
# [2] = biological target: Ribosomal protein S6 kinase alpha-5 (Homo sapiens, UniProt O75582); test: Inhibition of MSK1
# [3] = Inhibition of IGFR
# [4] = Half life in iv dosed rat; type: ADME, organism-based; details: in vivo
# [5] = biological target: Tyrosine-protein kinase ZAP-70 (Homo sapiens, UniProt P43403); test: Inhibition of ZAP70
# [6] = biological target: Tyrosine-protein kinase Lck (Homo sapiens, UniProt P06239); test: Inhibition of LCK
# [7] = Bioavailability in iv dosed rat; type: ADME, organism-based; details: in vivo
# [8] = biological target: T1, Tyrosine-protein kinase JAK3 (Homo sapiens, UniProt P52333); test: Inhibition of JAK3
# T1 sequence (P52333 whole entry): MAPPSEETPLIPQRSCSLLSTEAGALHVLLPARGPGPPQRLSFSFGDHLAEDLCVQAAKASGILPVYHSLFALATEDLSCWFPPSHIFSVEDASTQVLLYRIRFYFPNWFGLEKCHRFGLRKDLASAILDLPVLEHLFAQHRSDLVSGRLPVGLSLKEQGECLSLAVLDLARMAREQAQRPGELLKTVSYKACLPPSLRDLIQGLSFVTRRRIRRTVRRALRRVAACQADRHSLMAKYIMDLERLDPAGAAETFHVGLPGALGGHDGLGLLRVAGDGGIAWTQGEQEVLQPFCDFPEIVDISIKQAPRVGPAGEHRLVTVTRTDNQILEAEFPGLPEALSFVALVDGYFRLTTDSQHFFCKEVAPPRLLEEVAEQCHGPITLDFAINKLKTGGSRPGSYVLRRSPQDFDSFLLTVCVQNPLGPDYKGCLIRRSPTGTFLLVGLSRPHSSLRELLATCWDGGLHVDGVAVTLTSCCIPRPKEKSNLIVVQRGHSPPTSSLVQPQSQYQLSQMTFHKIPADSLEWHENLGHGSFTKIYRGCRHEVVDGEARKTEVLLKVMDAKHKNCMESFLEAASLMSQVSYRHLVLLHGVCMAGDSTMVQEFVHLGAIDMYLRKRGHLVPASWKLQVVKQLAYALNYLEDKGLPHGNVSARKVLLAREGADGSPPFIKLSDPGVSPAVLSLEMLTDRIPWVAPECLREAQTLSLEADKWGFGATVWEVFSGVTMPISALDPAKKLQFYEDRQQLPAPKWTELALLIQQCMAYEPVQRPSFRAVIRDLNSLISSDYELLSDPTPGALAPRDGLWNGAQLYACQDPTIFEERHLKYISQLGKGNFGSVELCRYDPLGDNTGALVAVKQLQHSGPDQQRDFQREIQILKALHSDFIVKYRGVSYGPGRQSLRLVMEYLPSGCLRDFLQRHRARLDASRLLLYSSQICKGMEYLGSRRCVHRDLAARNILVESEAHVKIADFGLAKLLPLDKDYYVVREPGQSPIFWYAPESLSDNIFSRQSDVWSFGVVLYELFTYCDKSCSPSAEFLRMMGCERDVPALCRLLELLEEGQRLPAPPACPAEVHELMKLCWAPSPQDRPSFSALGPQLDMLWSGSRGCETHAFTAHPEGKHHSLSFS
# [9] = biological target: cAMP-dependent protein kinase catalytic subunit alpha (Homo sapiens, UniProt P17612); test: Inhibition of PKAalpha
# Aurora kinase A = biological target: T2, Aurora kinase A (Homo sapiens, UniProt O14965); test: Inhibition of Aurora2
# T2 sequence (O14965 whole entry): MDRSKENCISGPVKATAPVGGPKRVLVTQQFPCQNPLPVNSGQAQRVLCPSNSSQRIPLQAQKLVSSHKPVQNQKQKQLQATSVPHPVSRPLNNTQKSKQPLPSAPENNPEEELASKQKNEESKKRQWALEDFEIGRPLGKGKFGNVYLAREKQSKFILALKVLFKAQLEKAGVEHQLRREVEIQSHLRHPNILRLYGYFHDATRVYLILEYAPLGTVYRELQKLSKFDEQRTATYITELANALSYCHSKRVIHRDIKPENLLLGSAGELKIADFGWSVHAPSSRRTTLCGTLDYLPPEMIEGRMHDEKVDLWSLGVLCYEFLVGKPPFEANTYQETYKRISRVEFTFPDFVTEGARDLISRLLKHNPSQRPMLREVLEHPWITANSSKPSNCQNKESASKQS
# Mus musculus = test: Inhibition of human recombinant HGF-induced cMet phosphorylation in po or ip dosed BALB/c mouse liver after 2 hrs
# [10] = Clearance in iv dosed rat; type: ADME, organism-based; details: in vivo
# [11] = biological target: Mitogen-activated protein kinase 3 (Homo sapiens, UniProt P27361); test: Inhibition of ERK1
# [12] = biological target: Tyrosine-protein kinase BTK (Homo sapiens, UniProt Q06187); test: Inhibition of BTK
# [13] = Inhibition of FGFRK
# [14] = biological target: Mitogen-activated protein kinase 9 (Homo sapiens, UniProt P45984); test: Inhibition of JNK2
# [15] = biological target: Vascular endothelial growth factor receptor 2 (Homo sapiens, UniProt P35968); test: Inhibition of phosphorylated KDR by HTRF assay
# Summary of the method: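 HTRF assay against KDR kinase with 10-point serial dilution. ATP at two-thirds of the experimentally determined Km (Eadie-Hofstee and Lineweaver-Burke). Ki derived from the IC50.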
# [16] = biological target: Vascular endothelial growth factor receptor 3 (Homo sapiens, UniProt P35916); test: Inhibition of Flt4 kinase
# Angiopoietin-1 receptor = Angiopoietin-1 receptor (Homo sapiens, UniProt Q02763); test: Inhibition of Tie2 kinase
# [17] = biological target: RAC-alpha serine/threonine-protein kinase (Homo sapiens, UniProt P31749); test: Inhibition of PKBalpha
# [18] = biological target: Hepatocyte growth factor receptor (Homo sapiens, UniProt P08581); test: Inhibition of cMet by HTRF assay
# [19] = Volume of distribution in iv dosed rat; type: ADME, organism-based; details: in vivo
# [20] = biological target: Tyrosine-protein kinase JAK2 (Homo sapiens, UniProt O60674); test: Inhibition of JAK2
# [21] = biological target: Macrophage-stimulating protein receptor (Homo sapiens, UniProt Q04912); test: Inhibition of phosphorylated RON
# [22] = biological target: Hepatocyte growth factor receptor c-Met (Mus musculus) (UniProt P16056); test: Inhibition of human recombinant HGF-mediated cMet phosphorylation in mouse CT26 cells
# [23] = Inhibition of P38 kinase
# [24] = biological target: Ribosomal protein S6 kinase beta-1 (Homo sapiens, UniProt P23443); test: Inhibition of P70S6
# [25] = biological target: Vascular endothelial growth factor receptor 1 (Homo sapiens, UniProt P17948); test: Inhibition of Flt1 kinase
smiles,measurement,setting,value
COc1cc2c(Oc3ccc(-c4cnc(Nc5ccc(F)cc5)n(C)c4=O)cc3F)ccnc2cc1OCCCN1CCOCC1,IC50,[1],0.14 µM
same,IC50,[2],> 100 µM
same,Ki,[3],0.022 µM
same,half-life,[4],2.4 h
same,IC50,[5],> 8.3 µM
same,IC50,[6],< 0.004 µM
same,bioavailability,[7],34%
same,IC50,[8],> 1 µM
same,IC50,[9],> 100 µM
same,IC50,Aurora kinase A,> 0.2 µM
same,ED90,Mus musculus,30 mg/kg
same,clearance,[10],9.33 mL/min/kg
same,IC50,[11],> 100 µM
same,IC50,[12],0.027 µM
same,IC50,[13],> 25 µM
same,IC50,[14],> 100 µM
same,Ki,[15],0.139 µM
same,IC50,[16],0.005 µM
same,IC50,Angiopoietin-1 receptor,0.026 µM
same,IC50,[17],> 100 µM
same,Ki,[18],0.0049 µM
same,Vd,[19],3.4 L/kg
same,IC50,[20],3.4 µM
same,Ki,[21],0.028 µM
same,IC50,[22],0.082 µM
same,IC50,[23],3.6 µM
same,IC50,[24],5.7 µM
same,IC50,[25],0.045 µM
CCN1CCN(CCCOc2cc3nccc(Oc4ccc(-c5cnc(Cc6ccccc6)n(C)c5=O)cc4F)c3cc2OC)CC1,Ki,[18],0.021 µM
COc1cc2c(Oc3ccc(-c4cnc(Cc5ccc(F)cc5)n(C)c4=O)cc3F)ccnc2cc1OCCCN1CCOCC1,Ki,[3],0.86 µM
same,Ki,[15],> 3 µM
same,Ki,[18],0.017 µM
same,IC50,[22],0.196 µM
COc1cc2c(Oc3ccc(-c4cnc(Cc5ccccc5)n(C)c4=O)cc3F)ccnc2cc1OCCCN1CCN(C)CC1,Ki,[18],0.0092 µM
COc1cc2nccc(Oc3ccc(-c4ccc(Cc5ccccc5)nn4)cc3F)c2cc1OC,Ki,[15],0.056 µM
same,Ki,[18],0.201 µM
COc1cc2nccc(Oc3ccc(-c4cnc(Nc5ccc(F)cc5)n(C)c4=O)cc3F)c2cc1OC,Ki,[3],0.07 µM
same,Ki,[15],0.382 µM
COc1cc2nccc(Oc3ccc(-c4cnc(C(N)c5ccccc5)n(C)c4=O)cc3F)c2cc1OC (centres undefined),Ki,[18],0.072 µM
